From paper PMC4298701 (Diabetes, 2007)

Tests used:
[1] = target: debranching enzyme (α-1, 6-glucosidase) (Homo sapiens, UniProt P35573); experiment: Debranching enzyme, erythrocyte preparation; assay type: biochemical; conditions: at a concentration <1 μmol/l; data not shown
C57Bl/6J mice = experiment: Ceramide and glycosphingolipids in liver and muscle of normal C57Bl/6J mice; assay type: in vivo
rodents = experiment: Tolerability in rodents; assay type: in vivo; conditions: up to 100 mg · kg−1 · day−1 for 2 months
ob/ob mice [2] = experiment: Hyperinsulinemic-euglycemic clamp in ob/ob mice; assay type: in vivo; conditions: 25 mg · kg body wt−1 · day−1, clamp
[3] = Plasma levels of AMP-DNM in mice; assay type: in vivo
Summary of the method: (§1)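 Plasma test compound was measured by HPLC followed by mass spectrometry, with blood taken by tail vein, retro-orbital or cardiac puncture. Half-life was determined in mice and rats. For plasma concentration, six-week-old C57Bl/6J mice (n = 4) were dosed at 25 mg·kg−1·day−1 for 14 days and sampled during treatment; mean ± SE.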

[4] = system: C57Bl/6J mice fed a high-fat diet; experiment: Glucose homeostasis in high-fat diet-induced glucose-intolerant C57Bl/6J mice; assay type: in vivo; conditions: high-fat diet C57Bl/6J mice, 2 weeks, ± SD
Summary of the method: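 C57Bl/6J mice were made glucose-intolerant by 4 weeks on a high-fat diet (16.4% protein, 25.5% carbohydrate, 58.0% fat). They then received test compound by daily oral gavage at 0, 5 or 25 mg·kg−1·day−1 for 2 weeks, n = 8 per group. Fasted blood glucose was measured; means ± SD.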

[5] = In vitro incubation with microsomes; assay type: in vitro ADME; conditions: 4 h; not shown
sucrase = sucrase (Rattus norvegicus, UniProt P23739); experiment: Sucrase, homogenates of freshly isolated rat intestine; assay type: biochemical; conditions: read-out: IC50 sucrase; rat intestine homogenate
acid α-glucosidase = acid α-glucosidase (Homo sapiens, UniProt P10253); experiment: Acid α-glucosidase inhibition; assay type: biochemical; conditions: at a concentration <1 μmol/l
3T3-L1 adipocytes [6] = experiment: Sphingolipid content of 3T3-L1 adipocytes; assay type: cell-based; conditions: TNF-α 0.6 nmol/l + AMP-DNM 10 μmol/l, 24 h, mean ± SE
ob/ob mice [7] = experiment: Glucose homeostasis, A1C and liver lipids/glycogen in ob/ob mice; assay type: in vivo
Summary of the method: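 ob/ob mice (C57Bl/6J background) were fed diet containing test compound at 25 mg·kg−1·day−1, with wild-type mice as reference; A1C was measured after 9 weeks. For oral glucose tolerance, animals were fasted >6 h and gavaged with glucose (1 or 2 g/kg). […] Means ± SE; two-tailed Student's t test.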

maltase = experiment: Maltase, homogenates of freshly isolated rat intestine; assay type: biochemical; conditions: read-out: IC50 maltase; rat intestine homogenate
3T3-L1 adipocytes [8] = experiment: Cell surface expression of GM3; assay type: cell-based; conditions: 10 μmol/l AMP-DNM, TNF-α 0.6 nmol/l, 24 h
Summary of the method: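 Fully differentiated 3T3-L1 adipocytes were serum-deprived in DMEM plus 1% BSA and treated for 24 h with vehicle, test compound (10 μmol/l) and/or TNF-α (0.6 nmol/l). Basal cells (no insulin) were stained with monoclonal anti-GM3 and FITC- or Alexa 488-conjugated secondary antibody, then read by flow cytometry as % viable cells GM3-positive. Means ± SE of four independent experiments.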

ZDF rats [9] = experiment: A1C in ZDF rats; assay type: in vivo
3T3-L1 adipocytes [10] = experiment: Insulin signaling in TNF-α-treated 3T3-L1 adipocytes; assay type: cell-based; conditions: 10 μmol/l AMP-DNM, TNF-α 0.6 nmol/l, 24 h
[11] = Plasma levels of AMP-DNM in rats; assay type: in vivo
Summary of the method: as §1

ob/ob mice [12] = experiment: Ceramide and glucosylceramide in liver and muscle of ob/ob mice; assay type: in vivo
[13] = Plasma levels, accumulation and metabolism after administration to rodents; assay type: in vivo
ZDF rats [14] = experiment: Ceramide and glycosphingolipid levels in liver of ZDF rats; assay type: in vivo; conditions: mean ± SD
[15] = system: endoplasmic reticulum–trimming α-glucosidases; experiment: ER-trimming α-glucosidases inhibition; assay type: biochemical; conditions: at a concentration <1 μmol/l
sphingomyelinase = target: T1, sphingomyelinase (Homo sapiens, UniProt P17405); experiment: Sphingomyelinase inhibition; assay type: biochemical; conditions: at a concentration <1 μmol/l
T1 sequence (P17405 47-631): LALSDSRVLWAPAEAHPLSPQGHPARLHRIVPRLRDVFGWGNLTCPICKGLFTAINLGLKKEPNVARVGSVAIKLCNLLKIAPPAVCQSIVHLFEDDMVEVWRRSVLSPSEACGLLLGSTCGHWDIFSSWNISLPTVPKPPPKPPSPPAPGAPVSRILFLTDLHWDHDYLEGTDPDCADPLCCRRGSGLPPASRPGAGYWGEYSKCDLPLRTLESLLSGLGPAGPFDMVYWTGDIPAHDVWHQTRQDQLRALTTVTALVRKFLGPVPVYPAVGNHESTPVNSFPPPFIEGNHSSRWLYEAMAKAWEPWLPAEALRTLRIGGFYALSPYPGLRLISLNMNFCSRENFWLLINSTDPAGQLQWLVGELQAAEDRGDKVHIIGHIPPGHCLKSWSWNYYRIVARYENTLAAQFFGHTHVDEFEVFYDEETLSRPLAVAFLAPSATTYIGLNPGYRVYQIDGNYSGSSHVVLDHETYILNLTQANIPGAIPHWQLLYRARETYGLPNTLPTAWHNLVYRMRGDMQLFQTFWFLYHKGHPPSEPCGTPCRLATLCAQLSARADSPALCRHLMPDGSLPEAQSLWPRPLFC

glycogen synthase = experiment: Glycogen synthase inhibition; assay type: biochemical; conditions: at a concentration <1 μmol/l; data not shown
[16] = C57Bl/6J mice, 25 mg · kg−1 · day−1, 14 days
[17] = normal C57Bl/6J mice, 25 mg AMP-DNM/kg, 2 weeks, mean ± SD
[18] = with insulin (100 nmol/l, 5 min)
[19] = ob/ob mice, 25 mg · kg body wt−1 · day−1
[20] = 25 mg AMP-DNM/kg, 2 weeks, mean ± SD
[21] = oral administration of 25 mg/kg body wt

Chain of sucrase (P23739 1014-1841 limits assumed): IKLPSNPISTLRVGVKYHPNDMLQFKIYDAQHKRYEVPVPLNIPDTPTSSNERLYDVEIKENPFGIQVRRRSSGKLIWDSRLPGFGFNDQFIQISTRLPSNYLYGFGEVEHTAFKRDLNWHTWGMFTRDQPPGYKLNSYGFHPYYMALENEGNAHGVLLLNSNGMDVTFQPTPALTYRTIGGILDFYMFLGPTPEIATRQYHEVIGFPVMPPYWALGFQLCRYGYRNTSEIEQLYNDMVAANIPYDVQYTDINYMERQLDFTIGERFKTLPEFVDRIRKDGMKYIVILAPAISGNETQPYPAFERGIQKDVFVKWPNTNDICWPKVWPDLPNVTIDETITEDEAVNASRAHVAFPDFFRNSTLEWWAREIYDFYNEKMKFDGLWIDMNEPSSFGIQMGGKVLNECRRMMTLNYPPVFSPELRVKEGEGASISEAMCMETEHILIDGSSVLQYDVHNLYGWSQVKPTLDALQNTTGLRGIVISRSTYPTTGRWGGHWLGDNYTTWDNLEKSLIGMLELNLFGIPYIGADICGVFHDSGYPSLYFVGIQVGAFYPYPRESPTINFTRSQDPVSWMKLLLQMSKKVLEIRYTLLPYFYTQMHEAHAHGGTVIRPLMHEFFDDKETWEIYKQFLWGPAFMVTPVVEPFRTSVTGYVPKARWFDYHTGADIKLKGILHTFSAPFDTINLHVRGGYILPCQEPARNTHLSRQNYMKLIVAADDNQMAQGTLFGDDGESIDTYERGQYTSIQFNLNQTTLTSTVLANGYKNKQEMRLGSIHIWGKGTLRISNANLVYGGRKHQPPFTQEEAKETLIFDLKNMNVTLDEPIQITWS
Chain of sucrase (P23739 1-1013 partner limits assumed): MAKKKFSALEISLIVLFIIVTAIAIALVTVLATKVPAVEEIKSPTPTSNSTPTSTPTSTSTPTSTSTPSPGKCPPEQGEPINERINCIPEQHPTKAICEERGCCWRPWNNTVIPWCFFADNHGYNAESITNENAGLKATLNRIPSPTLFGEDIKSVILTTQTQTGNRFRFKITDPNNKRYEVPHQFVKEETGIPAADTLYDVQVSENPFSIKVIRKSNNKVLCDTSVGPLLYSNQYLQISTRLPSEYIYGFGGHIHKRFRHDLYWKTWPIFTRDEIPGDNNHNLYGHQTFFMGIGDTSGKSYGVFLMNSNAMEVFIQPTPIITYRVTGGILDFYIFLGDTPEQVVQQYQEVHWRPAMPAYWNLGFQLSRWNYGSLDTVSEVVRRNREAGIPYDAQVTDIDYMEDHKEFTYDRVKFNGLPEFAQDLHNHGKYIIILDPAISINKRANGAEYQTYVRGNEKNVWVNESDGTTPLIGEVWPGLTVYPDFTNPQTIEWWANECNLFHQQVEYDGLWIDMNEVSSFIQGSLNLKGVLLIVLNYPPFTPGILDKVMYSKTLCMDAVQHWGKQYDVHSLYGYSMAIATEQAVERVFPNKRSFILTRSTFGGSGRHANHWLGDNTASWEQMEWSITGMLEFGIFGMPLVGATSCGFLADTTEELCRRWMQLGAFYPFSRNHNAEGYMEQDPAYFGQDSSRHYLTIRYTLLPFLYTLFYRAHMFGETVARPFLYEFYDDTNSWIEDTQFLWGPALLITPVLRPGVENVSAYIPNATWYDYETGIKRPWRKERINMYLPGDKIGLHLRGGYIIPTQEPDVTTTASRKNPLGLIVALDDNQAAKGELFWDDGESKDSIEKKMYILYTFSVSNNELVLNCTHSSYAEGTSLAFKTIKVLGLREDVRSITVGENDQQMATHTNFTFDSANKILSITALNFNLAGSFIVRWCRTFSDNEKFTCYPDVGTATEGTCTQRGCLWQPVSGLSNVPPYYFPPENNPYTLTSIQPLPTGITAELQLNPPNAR
Chain of debranching enzyme (α-1, 6-glucosidase) (P35573 whole entry): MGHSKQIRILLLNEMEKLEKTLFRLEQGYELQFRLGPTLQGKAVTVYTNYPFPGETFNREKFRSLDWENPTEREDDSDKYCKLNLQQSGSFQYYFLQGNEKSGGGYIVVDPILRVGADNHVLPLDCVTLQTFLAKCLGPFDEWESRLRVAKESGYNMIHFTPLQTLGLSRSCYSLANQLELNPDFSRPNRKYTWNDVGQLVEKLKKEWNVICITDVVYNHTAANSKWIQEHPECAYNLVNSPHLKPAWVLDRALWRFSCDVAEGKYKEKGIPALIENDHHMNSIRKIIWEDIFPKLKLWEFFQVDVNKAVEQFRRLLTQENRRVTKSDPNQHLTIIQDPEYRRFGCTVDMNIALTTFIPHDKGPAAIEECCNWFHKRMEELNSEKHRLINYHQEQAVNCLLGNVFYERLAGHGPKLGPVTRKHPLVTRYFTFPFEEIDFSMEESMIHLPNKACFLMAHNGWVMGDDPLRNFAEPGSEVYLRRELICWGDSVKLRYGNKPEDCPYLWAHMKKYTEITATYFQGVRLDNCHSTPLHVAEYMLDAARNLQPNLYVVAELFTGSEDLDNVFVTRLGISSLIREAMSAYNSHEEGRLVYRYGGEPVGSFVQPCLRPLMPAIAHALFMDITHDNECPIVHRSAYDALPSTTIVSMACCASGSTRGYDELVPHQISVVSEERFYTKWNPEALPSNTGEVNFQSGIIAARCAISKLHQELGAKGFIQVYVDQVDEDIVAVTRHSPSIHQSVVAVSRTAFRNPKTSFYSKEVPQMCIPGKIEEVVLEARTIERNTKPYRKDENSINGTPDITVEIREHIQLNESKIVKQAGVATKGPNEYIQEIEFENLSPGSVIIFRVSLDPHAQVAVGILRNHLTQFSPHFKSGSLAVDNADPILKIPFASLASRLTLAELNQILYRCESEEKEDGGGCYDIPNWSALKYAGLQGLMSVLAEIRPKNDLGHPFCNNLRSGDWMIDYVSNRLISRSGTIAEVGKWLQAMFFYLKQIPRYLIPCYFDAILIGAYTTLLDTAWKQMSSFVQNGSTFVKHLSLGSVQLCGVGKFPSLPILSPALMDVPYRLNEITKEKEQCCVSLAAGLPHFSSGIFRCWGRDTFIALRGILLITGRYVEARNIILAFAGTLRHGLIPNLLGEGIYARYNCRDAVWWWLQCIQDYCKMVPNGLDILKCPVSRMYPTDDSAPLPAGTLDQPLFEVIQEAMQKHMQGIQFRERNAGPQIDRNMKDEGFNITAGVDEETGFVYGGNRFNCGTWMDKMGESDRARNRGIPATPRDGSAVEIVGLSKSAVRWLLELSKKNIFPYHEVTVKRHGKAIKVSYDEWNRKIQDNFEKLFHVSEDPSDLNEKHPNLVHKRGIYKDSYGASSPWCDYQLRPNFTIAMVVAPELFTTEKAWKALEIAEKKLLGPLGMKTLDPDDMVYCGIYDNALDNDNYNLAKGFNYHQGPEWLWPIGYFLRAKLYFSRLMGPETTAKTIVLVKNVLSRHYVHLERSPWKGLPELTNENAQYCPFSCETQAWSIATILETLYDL

Which “effect on cytosolic debranching enzyme” value [1] does the source give for `OC[C@@H]1[C@@H](O)[C@H](O)[C@@H](O)CN1CCCCCOCC12CC3CC(CC(C3)C1)C2` [AMP-DNM, N-(5′-adamantane-1′-yl-methoxy)-pentyl-1-deoxynojirimycin] here?
The value was “unaffected”.

And the “reduction of ganglioside GM3 in liver” value (C57Bl/6J mice; [16])?
The value was 28 ± 6%.

What about the “reduction of liver glucosylceramide” value (C57Bl/6J mice; [16]) of the same compound?
Its value is 41 ± 5%.

And the “Cer, liver” value (C57Bl/6J mice; [17])?
The value was 10.31 ± 0.96 nmol/mg protein.

What about the “Cer, muscle” value (C57Bl/6J mice; [17]) of the same compound?
Its value is 1.47 ± 0.22 nmol/mg protein.

What about the “GlcCer, liver” value (C57Bl/6J mice; [17]) of the same compound?
Its value is 1.24 ± 0.09 nmol/mg protein.

What about the “GlcCer, muscle” value (C57Bl/6J mice; [17]) of the same compound?
Its value is 0.89 ± 0.22 nmol/mg protein.

What about the overt toxicity (rodents) of the same compound?
Its overt toxicity is “did not result in any overt toxicity”.

And the “decrease in hepatic glucose production (Ra)” value (ob/ob mice [2])?
The value was ~ 26%.

What about the “increase in glucose disposal (Rd)” value (ob/ob mice [2]) of the same compound?
Its value is ~ 29%.

And the whole-body insulin sensitivity (ob/ob mice [2])?
The whole-body insulin sensitivity was “marked improvement”.

What about the “plasma concentration of AMP-DNM” value ([3]; C57Bl/6J mice, 25 mg · kg body wt−1 · day−1 for 14 days, mean ± SE) of the same compound?
The value was 108 ± 6 nM.

What about the plasma half-life ([3]; mice) of the same compound?
The plasma half-life was ~ 3.1 h.

What about the fasting blood glucose ([4]; 5 mg · kg−1 · day−1 oral gavage) of the same compound?
The fasting blood glucose was 9.46 ± 0.26 mmol/L.

And the fasting blood glucose ([4]; 25 mg · kg−1 · day−1 oral gavage)?
The fasting blood glucose was 7.74 ± 0.40 mmol/L.

What about the “recovered after in vitro incubation with microsomes” value [5] of the same compound?
Its value is “More than 90%”.

And the IC50 (sucrase)?
The IC50 was 4.5 µM.

What about the “inhibition of acid α-glucosidase activity” value (acid α-glucosidase) of the same compound?
The value was “no significant inhibition”.

And the Ceramide (3T3-L1 adipocytes [6]; [18])?
The Ceramide was 1,241 ± 99 pmol/well.

And the GM3 (3T3-L1 adipocytes [6]; [18])?
The GM3 was 1,988 ± 169 pmol/well.

What about the Ceramide (3T3-L1 adipocytes [6]; without insulin) of the same compound?
The Ceramide was 1,241 ± 88 pmol/well.

What about the GM2 (3T3-L1 adipocytes [6]; without insulin) of the same compound?
Its GM2 is 267 ± 18 pmol/well.

What about the GM3 (3T3-L1 adipocytes [6]; without insulin) of the same compound?
The GM3 was 2,205 ± 138 pmol/well.

What about the “triglyceride concentration in liver” value (ob/ob mice [7]; AMP-DNM-fed ob/ob mice) of the same compound?
The value was 80 ± 11 nmol/mg liver.

What about the blood glucose concentrations (ob/ob mice [7]; [19]) of the same compound?
Its blood glucose concentrations is “pronounced reduction”.

And the “effect on body weight or food intake” value (ob/ob mice [7]; [19])?
The value was “no significant effect”.

What about the A1C concentration (ob/ob mice [7]; ob/ob mice, 25 mg · kg body wt−1 · day−1 for 9 weeks) of the same compound?
The A1C concentration was 4.82 ± 0.85%.

What about the “AUC of blood glucose concentrations, oral glucose tolerance test” value (ob/ob mice [7]; ob/ob mice, 25 mg/kg for 8 days, glucose 1 g/kg body wt, ± SD) of the same compound?
The value was 13.21 ± 1.43 arbitrary units per minute.

And the IC50 (maltase)?
The IC50 was 18 µM.

And the “TNF-α-increased cell surface levels of GM3 gangliosides” value (3T3-L1 adipocytes [8])?
Its value is “blocked”.

What about the A1C (ZDF rats [9]; 25 mg · kg−1 · day−1, 9 weeks) of the same compound?
Its A1C is 6.31 ± 0.68%.

What about the A1C (ZDF rats [9]; 60 mg · kg body wt−1 · day−1, 10 weeks, separate experiment) of the same compound?
The A1C was 5.4 ± 0.4%.

And the “TNF-α-impaired insulin receptor autophosphorylation, IRS-1 tyrosine phosphorylation and Ser-473 phosphorylation of Akt” value (3T3-L1 adipocytes [10])?
The value was “significantly ameliorated”.

And the plasma half-life [11]?
Its plasma half-life is about 4.2 h.

And the “Cer, liver” value (ob/ob mice [12]; [20])?
Its value is 95.9 ± 11.6 nmol/mg protein.

And the “Cer, muscle” value (ob/ob mice [12]; [20])?
The value was 1.29 ± 0.24 nmol/mg protein.

What about the “GlcCer, liver” value (ob/ob mice [12]; [20]) of the same compound?
Its value is 2.24 ± 0.14 nmol/mg protein.

And the “GlcCer, muscle” value (ob/ob mice [12]; [20])?
The value was 1.41 ± 0.16 nmol/mg protein.

And the “decrease of glucosylceramide content of muscle” value (ob/ob mice [12]; 25 mg · kg−1 · day−1, two weeks)?
The value was 45 ± 23%.

What about the “accumulation with daily exposure” value ([13]; daily exposure over 28 days) of the same compound?
The value was “does not accumulate”.

What about the “in vivo metabolism (mass spectrometric analysis of urine and plasma)” value ([13]; in vivo) of the same compound?
Its value is “No significant in vivo metabolism”.

And the maximal plasma concentration [13, 21]?
The maximal plasma concentration was 5 µmol/L.

And the “time of maximal plasma concentration” value [13, 21]?
Its value is 30 min.

And the “Liver Ceramide” value (ZDF rats [14]; 5 mg · kg−1 · day−1, 10 weeks)?
Its value is 416 ± 24 nmol/g wet wt.

And the “Liver GDA1” value (ZDF rats [14]; 5 mg · kg−1 · day−1, 10 weeks)?
The value was 15.5 ± 1.7 nmol/g wet wt.

And the “Liver GM1” value (ZDF rats [14]; 5 mg · kg−1 · day−1, 10 weeks)?
The value was 11.4 ± 2.2 nmol/g wet wt.

What about the “Liver GM2” value (ZDF rats [14]; 5 mg · kg−1 · day−1, 10 weeks) of the same compound?
Its value is 5.9 ± 0.9 nmol/g wet wt.

And the “Liver GM3” value (ZDF rats [14]; 5 mg · kg−1 · day−1, 10 weeks)?
The value was 21.3 ± 2.9 nmol/g wet wt.

What about the “Liver Glucosylceramide” value (ZDF rats [14]; 5 mg · kg−1 · day−1, 10 weeks) of the same compound?
Its value is 53.4 ± 5.7 nmol/g wet wt.

And the “Liver Ceramide” value (ZDF rats [14]; 25 mg · kg−1 · day−1, 10 weeks)?
The value was 451 ± 37 nmol/g wet wt.

And the “Liver GDA1” value (ZDF rats [14]; 25 mg · kg−1 · day−1, 10 weeks)?
Its value is 7.9 ± 0.9 nmol/g wet wt.

And the “Liver GM1” value (ZDF rats [14]; 25 mg · kg−1 · day−1, 10 weeks)?
The value was 5.6 ± 1.1 nmol/g wet wt.

What about the “Liver GM2” value (ZDF rats [14]; 25 mg · kg−1 · day−1, 10 weeks) of the same compound?
Its value is 4.8 ± 0.8 nmol/g wet wt.

What about the “Liver GM3” value (ZDF rats [14]; 25 mg · kg−1 · day−1, 10 weeks) of the same compound?
The value was 17.3 ± 2.7 nmol/g wet wt.

What about the “Liver Glucosylceramide” value (ZDF rats [14]; 25 mg · kg−1 · day−1, 10 weeks) of the same compound?
The value was 47.4 ± 5.2 nmol/g wet wt.

What about the “inhibition of endoplasmic reticulum–trimming α-glucosidases” value [15] of the same compound?
The value was “no significant inhibition”.

And the “inhibition of sphingomyelinase activity” value (sphingomyelinase)?
The value was “no significant inhibition”.

What about the “effect on glycogen synthase” value (glycogen synthase) of the same compound?
The value was “unaffected”.
